Tests used:
Mus musculus [1] = assay: Reduction in NNK-induced O6-methylguanine DNA adduct formation in A/J mouse lung at 200 ppm administered with AIN-93 G powder for 7 days followed by NNK-induction on day 7 post dose measured after 4 hrs by LC-ESI-MS/MS method relative to control; type: functional; parameters: scale not given: the % may be the effect or the level left
In short: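 Female A/J mice (6–7 weeks, one-week acclimation) fed AIN-93G powdered diet with 200 ppm compound from Day 0 (ethanol-processed diet for controls; n=3 per treatment, n=6 NNK control). Single i.p. NNK, 100 mg/kg in saline, on Day 7; lungs collected 4 h later. DNA isolated from half lung; O6-mG quantified by LC-MS/MS. Mean ± SD; one-way ANOVA with Dunnett's test versus NNK control.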

Mus musculus [2] = assay: Toxicity in NNK-induced long-term lung adenoma A/J mouse model assessed as effect on liver weight at 25 ppm administered with AIN-M powder for […] followed by NNK induction on day 7 at 100 mg/kg during compound dosing and […] post last dose measured after day 119 relative to body weight; type: organism-based; details: in vivo, po
In short: (§1)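 Female A/J mice fed AIN-93G diet with compound at 25 ppm. NNK given i.p. at 100 and 67 mg/kg on Day 7 and Day 14. Switched to AIN-M diet 24 h after the last NNK. On Day 119, mice were weighed, euthanized with CO2, and livers excised and weighed. Relative liver weight is liver weight divided by bodyweight for each mouse.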

Mus musculus [3] = assay: Toxicity in NNK-induced long-term lung adenoma A/J mouse model assessed as effect on liver weight at 25 ppm administered with AIN-M powder […] followed by NNK induction on day 7 at 100 mg/kg during compound dosing and […] post last dose measured after day 119; type: organism-based; details: in vivo, po; in short: as §1
Mus musculus [4] = assay: Reduction in NNK-induced long-term lung adenoma formation in A/J mouse at 25 ppm administered with AIN-M powder […] followed by NNK induction on day 7 at 100 mg/kg during compound dosing and […] post last dose measured after day 119 relative to control; type: functional; parameters: scale not given: the % may be the effect or the level left
In short: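 Female A/J mice fed AIN-93G powder diet with compound at 25 ppm (added in ethanol, vacuum-dried, dose checked by HPLC). NNK in saline given i.p. at 100 and 67 mg/kg on Day 7 and Day 14. Treated diet stopped 24 h after the last NNK, then AIN-M diet. On Day 119, surface lung adenomas were counted blinded by a pathologist. Mean ± SD; one-way ANOVA with Dunnett's test vs NNK control.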

Mus musculus [5] = assay: Toxicity in NNK-induced long-term lung adenoma A/J mouse model assessed as effect on body weight at 25 ppm administered with AIN-M powder […] followed by NNK induction on day 7 at 100 mg/kg during compound dosing and […] at 67 mg/kg post last dose measured every once a week during compound dosing; type: organism-based; details: in vivo, po
In short: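 Female A/J mice fed AIN-93G diet with compound at 25 ppm. NNK given i.p. at 100 mg/kg on Day 7 and 67 mg/kg on Day 14. Treated diet ended 24 h after the last NNK, followed by AIN-M diet. Bodyweight recorded once weekly and food intake twice weekly through Day 119.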

Liver [6] = assay: Drug metabolism in mouse liver microsomes assessed as 7-(benzo[d][1,3]dioxol-5-yl)-5-hydroxy-3-methoxyhept-2-enoic acid formation by LC-MS/MS method; type: ADME, microsome
[7] = Drug metabolism in mouse liver microsomes assessed as CYP450-mediated 7-(3,4-dihydroxyphenyl)-5-hydroxy-3-methoxyhept-2-enoic acid formation by LC-MS/MS method; type: ADME
Liver [8] = assay: Drug level in mouse liver microsomes treated with (+)DHM by LC-MS/MS method; type: ADME, microsome
[9] = Drug level in mouse liver microsomes treated with (+)DHM assessed as CYP450-mediated compound formation by LC-MS/MS method; type: ADME

Row | SMILES | Activity (Mus musculus [1]) [%] | Activity (Mus musculus [2]) | Activity (Mus musculus [3]) | Activity (Mus musculus [4]) [%] | Activity (Mus musculus [5]) | other results
1 | COC1=CC(=O)CC(CCc2ccc3c(c2)CCC3)C1 (stereo not given) | 11.8 |  |  |  |  | 
2 | COC1=CC(=O)OC(CCc2ccc3c(c2)CCC3)C1 (stereo not given) | 29.6 | Non-Toxic | Non-Toxic | 10.1 | Non-Toxic | 
3 | COC1=CC(=O)OC(CCc2ccccc2)C1 (racemic) | 16.4 | Non-Toxic | Non-Toxic | 6.3 | Non-Toxic | 
4 | COC1=CC(=O)O[C@@H](CCc2ccc3c(c2)OCO3)C1 [DIHYDROMETHYSTICIN] |  |  |  |  |  | Drug metabolism (Liver [6]): Metabolite_Detected; Drug metabolism [7]: Metabolite_Detected
5 | CO/C(=C/C(=O)O)CC(O)CCc1ccc2c(c1)OCO2 (stereo not given) |  |  |  |  |  | Drug metabolism (Liver [8]): Metabolite_Detected
6 | COC1=CC(=O)OC(CCc2ccc3c(c2)OCO3)C1 (racemic) | 72.3 | Non-Toxic | Non-Toxic | 94.2 | Non-Toxic | 
7 | CO/C(=C/C(=O)O)CC(O)CCc1ccc(O)c(O)c1 (stereo not given) |  |  |  |  |  | Drug metabolism [9]: Metabolite_Detected
8 | COC1=CC(=O)CC(CCc2ccc3c(c2)OCO3)C1 (stereo not given) | 63.8 | Non-Toxic | Non-Toxic | 89.4 | Non-Toxic | 
